Experimental data taken from ChEMBL document CHEMBL1145383, “Synthesis of stable and potent delta/mu opioid peptides: analogues of H-Tyr-c[D-Cys-Gly-Phe-D-Cys]-OH by ring-closing metathesis” (J Med Chem, 2007).

What was measured:
[1] = molecular target: Kappa-type opioid receptor (Cavia porcellus, UniProt P41144); assay: Displacement of [3H]U-69593 from kappa opioid receptor in guinea pig brain membrane; type: cell membranes
[2] = molecular target: Delta-type opioid receptor (Mus musculus, UniProt P32300); assay: Agonist activity at delta opioid receptor in mouse vas deferens assessed as inhibition of electrically-evoked muscle contraction; type: functional, tissue-based
Delta-type opioid receptor (Mus musculus, UniProt P32300), sequence (P32300 whole entry): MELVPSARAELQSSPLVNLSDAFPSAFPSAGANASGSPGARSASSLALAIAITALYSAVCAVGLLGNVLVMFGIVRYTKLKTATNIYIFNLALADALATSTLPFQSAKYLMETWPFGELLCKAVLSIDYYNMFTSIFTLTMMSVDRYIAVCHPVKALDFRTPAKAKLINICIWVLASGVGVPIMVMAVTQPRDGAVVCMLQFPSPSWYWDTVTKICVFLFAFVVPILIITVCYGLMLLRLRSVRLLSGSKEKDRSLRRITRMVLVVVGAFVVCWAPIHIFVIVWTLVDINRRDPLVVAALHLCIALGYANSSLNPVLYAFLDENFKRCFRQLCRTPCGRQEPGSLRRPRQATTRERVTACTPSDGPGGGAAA
In short: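 Mouse vas deferens from male ICR mice (25–30 g), bathed in oxygenated (95% O2/5% CO2) magnesium-free Krebs bicarbonate at 37 °C. Tension 0.5 g, stimulated transmurally at 0.1 Hz with 2.0 ms pulses at supramaximal voltage. Agonist contact 3 min, then rinse and 8 min recovery. IC50 from Hill fit of mean data, n ≥ 4 tissues.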

Mu-type opioid receptor [3] = molecular target: Mu-type opioid receptor (Cavia porcellus, UniProt P97266); assay: Agonist activity at mu opioid receptor in isolated guinea pig ileum assessed as inhibition of electrically-evoked myenteric muscle contraction; type: functional, tissue-based
Mu-type opioid receptor (Cavia porcellus, UniProt P97266), sequence (P97266 whole entry): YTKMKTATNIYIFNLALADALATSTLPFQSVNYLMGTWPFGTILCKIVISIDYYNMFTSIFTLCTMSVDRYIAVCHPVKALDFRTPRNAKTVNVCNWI
In short: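 Longitudinal muscle-myenteric plexus from male Hartley guinea pigs (150–400 g), in oxygenated (95% O2/5% CO2) Krebs bicarbonate at 37 °C. Tension 1 g, transmural stimulation at 0.1 Hz with 0.4 ms pulses at supramaximal voltage. Agonist left 3 min, then washout and 8 min re-equilibration. IC50 by nonlinear least-squares Hill fit of mean data from at least four tissues.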

Mu-type opioid receptor [4] = molecular target: T1, Mu-type opioid receptor (Homo sapiens, UniProt P35372); assay: Agonist activity at human mu opioid receptor by [35S]GTP-gamma-S binding assay; type: functional
T1 sequence (P35372 whole entry): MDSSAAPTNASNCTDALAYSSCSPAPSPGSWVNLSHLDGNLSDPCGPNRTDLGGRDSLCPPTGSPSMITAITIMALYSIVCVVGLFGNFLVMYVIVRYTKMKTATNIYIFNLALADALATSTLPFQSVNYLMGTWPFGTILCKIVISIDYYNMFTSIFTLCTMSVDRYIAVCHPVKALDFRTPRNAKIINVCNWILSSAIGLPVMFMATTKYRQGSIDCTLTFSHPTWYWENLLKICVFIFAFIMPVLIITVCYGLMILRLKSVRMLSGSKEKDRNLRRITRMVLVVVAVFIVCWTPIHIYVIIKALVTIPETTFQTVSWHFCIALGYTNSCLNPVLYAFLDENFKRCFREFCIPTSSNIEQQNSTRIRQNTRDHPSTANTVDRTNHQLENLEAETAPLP

Mu-type opioid receptor [5] = molecular target: T1, Mu-type opioid receptor; assay: Agonist activity at human mu opioid receptor by [35S]GTP-gamma-S binding assay relative to control; type: functional
[6] = molecular target: T2, Delta-type opioid receptor (Homo sapiens, UniProt P41143); assay: Agonist activity at human delta opioid receptor by [35S]GTP-gamma-S binding assay; type: functional
T2 sequence (P41143 whole entry): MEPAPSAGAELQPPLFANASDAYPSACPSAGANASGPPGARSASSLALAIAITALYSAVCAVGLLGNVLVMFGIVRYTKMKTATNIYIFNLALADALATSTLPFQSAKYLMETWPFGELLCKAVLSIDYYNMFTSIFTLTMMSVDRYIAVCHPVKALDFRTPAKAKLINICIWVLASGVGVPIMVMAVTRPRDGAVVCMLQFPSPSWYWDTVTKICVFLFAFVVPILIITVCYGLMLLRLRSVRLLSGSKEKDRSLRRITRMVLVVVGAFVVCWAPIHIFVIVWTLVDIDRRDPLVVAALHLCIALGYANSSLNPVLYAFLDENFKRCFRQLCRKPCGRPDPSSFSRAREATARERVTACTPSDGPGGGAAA
In short: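 Cells expressing hDOR were incubated with increasing test concentrations plus 0.1 nM [35S]GTPγS, in duplicate, for 90 min at 30 °C. Reaction stopped by vacuum filtration through GF/B filters pretreated with assay buffer. Filters washed four times with ice-cold 15 mM Tris/120 mM NaCl, pH 7.4, and bound label counted by liquid scintillation after overnight extraction.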

[7] = molecular target: T2, Delta-type opioid receptor; assay: Agonist activity at human delta opioid receptor by [35S]GTP-gamma-S binding assay relative to control; type: functional

Kappa-type opioid receptor, sequence (P41144 whole entry): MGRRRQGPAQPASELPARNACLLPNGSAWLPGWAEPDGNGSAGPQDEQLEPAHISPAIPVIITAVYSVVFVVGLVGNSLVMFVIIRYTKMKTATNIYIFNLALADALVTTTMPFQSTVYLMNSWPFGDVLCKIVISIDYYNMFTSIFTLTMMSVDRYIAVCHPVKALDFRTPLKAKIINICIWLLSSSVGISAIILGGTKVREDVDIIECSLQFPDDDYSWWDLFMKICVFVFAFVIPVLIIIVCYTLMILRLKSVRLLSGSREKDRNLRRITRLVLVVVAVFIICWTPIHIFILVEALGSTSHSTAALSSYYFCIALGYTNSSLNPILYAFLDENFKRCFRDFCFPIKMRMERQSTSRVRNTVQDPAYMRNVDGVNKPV

SMILES | Ki [1] [nM] | IC50 [2] [nM] | IC50 (Mu-type opioid receptor [3]) [nM] | EC50 (Mu-type opioid receptor [4]) [nM] | Emax (Mu-type opioid receptor [5]) [%] | EC50 [6] [nM] | Emax [7] [%]
N[C@@H](Cc1ccc(O)cc1)C(=O)N[C@@H]1CCCC[C@H](C(=O)O)NC(=O)[C@H](Cc2ccccc2)NC(=O)CNC1=O | 3960 | 3.4 | 59 | – | – | – | –
N[C@@H](Cc1ccc(O)cc1)C(=O)N[C@@H]1C/C=C/C[C@H](C(=O)O)NC(=O)[C@H](Cc2ccccc2)NC(=O)CNC1=O | 74.8 | 0.76 | 5.2 | 2.65 | 70 | 0.88 | 128
N[C@@H](Cc1ccc(O)cc1)C(=O)N[C@@H]1C/C=C\C[C@H](C(=O)O)NC(=O)[C@H](Cc2ccccc2)NC(=O)CNC1=O | 576 | 0.59 | 5.3 | 2.35 | 65 | 0.83 | 121
C=CC[C@@H](NC(=O)[C@H](Cc1ccccc1)NC(=O)CNC(=O)[C@@H](CC=C)NC(=O)[C@@H](N)Cc1ccc(O)cc1)C(=O)O | 3870 | 5.7 | 34 | – | – | – | –
